From ChEMBL document CHEMBL4190234, “Design, synthesis and anticancer activity of new monastrol analogues bearing 1,3,4-oxadiazole moiety” (Eur J Med Chem, 2017) come the findings set out here.

Each structure is given as a SMILES string.

Experiment [1] relates to HL-60(TB). The experiment is described as follows: Growth inhibition of human HL-60(TB) cells incubated for 24 hrs by MTT assay. In kind it is functional, cell-based. The settings on record: HL-60, 24 h. A digest of the protocol:
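Cells at 1.2-1.8×10^4 cells/ml in DMEM with 10% FBS, 10 µg/ml insulin and 1% penicillin/streptomycin, plated overnight at 37°C. Serial 10-fold dilutions added to 0.01–100 µM final, medium as negative control, 24 h. MTT (5 mg/ml) added for 4 h, formazan dissolved in acid-isopropanol, A490 read. Eight separate experiments; percent viable cells used to derive IC50.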
(In general: Tetrazolium dyes change colour on reduction, which living cells bring about.)

The subject of experiment [2] is MOLT-4. Description: Growth inhibition of human MOLT4 cells incubated for 24 hrs by MTT assay. Conditions: MOLT-4, 24 h. The class given is functional, cell-based.
In experiment [3] the test system is MOLT-4. Description: Induction of apoptosis in human MOLT4 cells assessed as live cells at 0.43 uM after 24 hrs by Annexin V-FITC/propidium iodide staining based flow cytometry (reference value: 99.12%). The class given is functional. (Flow cytometry measures light scatter and fluorescence of single cells or particles in a stream.)
Experiment [4] deals with MOLT-4. The experiment is described as follows: Cell cycle arrest in human MOLT4 cells assessed as accumulation at G2/M phase at 0.43 uM after 24 hrs by propidium iodide staining based flow cytometry (reference value: 4.35%). In kind it is functional. A digest of the protocol: (§1)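 MOLT-4 cells (1×10^6) exposed 24 h to 0.160 or 0.430 μM test agent, DMSO (0.002%) control; trypsinized, washed in ice-cold PBS, fixed in ice-cold 70% ethanol ≥2 h at 4°C, washed, stained with propidium iodide DNA kit; cell cycle distribution (pre-G, G0/G1, S, G2/M) by flow cytometry.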

Experiment [5] concerns MOLT-4. The experiment is described as follows: Induction of apoptosis in human MOLT4 cells assessed as increase in apoptotic cells at 0.43 uM after 24 hrs by Annexin V-FITC/propidium iodide staining based flow cytometry relative to control. In kind it is functional.
The subject of experiment [6] is HL-60(TB). The experiment is described as follows: Induction of apoptosis in human HL-60(TB) cells assessed as late apoptotic cells at 0.294 uM after 24 hrs by Annexin V-FITC/propidium iodide staining based flow cytometry (reference value: 0.39%). In kind it is functional.
Experiment [7] deals with HL-60(TB). The experiment is described as follows: Cell cycle arrest in human HL-60(TB) cells assessed as accumulation of apoptotic cells in pre-G phase at 0.294 uM after 24 hrs by propidium iodide staining based flow cytometry (reference value: 1.44%). In kind it is functional.
The test system of experiment [8] is MOLT-4. The experiment is described as follows: Cell cycle arrest in human MOLT4 cells assessed as accumulation at G0/G1 phase at 0.43 uM after 24 hrs by propidium iodide staining based flow cytometry (reference value: 74.22%). The class given is functional. A digest of the protocol:
as §1

Experiment [9] deals with HL-60(TB). The experiment is described as follows: Cell cycle arrest in human HL-60(TB) cells assessed as accumulation at G0/G1 phase at 0.294 uM after 24 hrs by propidium iodide staining based flow cytometry (reference value: 68.43%). The class given is functional.
The test system of experiment [10] is HL-60(TB). The experiment is described as follows: Induction of apoptosis in human HL-60(TB) cells assessed as increase in apoptotic cells at 0.294 uM after 24 hrs by Annexin V-FITC/propidium iodide staining based flow cytometry relative to control. The class given is functional.
Experiment [11] has as its system MOLT-4. Description: Cell cycle arrest in human MOLT4 cells assessed as accumulation of apoptotic cells in pre-G phase at 0.43 uM after 24 hrs by propidium iodide staining based flow cytometry (reference value: 0.88%). In kind it is functional. Summed up:
as §1

In experiment [12] the test system is HL-60(TB). The experiment is described as follows: Induction of apoptosis in human HL-60(TB) cells assessed as live cells at 0.294 uM after 24 hrs by Annexin V-FITC/propidium iodide staining based flow cytometry (reference value: 98.57%). In kind it is functional.
The test system of experiment [13] is HL-60(TB). Description: Cell cycle arrest in human HL-60(TB) cells assessed as accumulation at S phase at 0.294 uM after 24 hrs by propidium iodide staining based flow cytometry (reference value: 22.84%). The class given is functional.
Experiment [14] deals with HL-60(TB). Description: Cell cycle arrest in human HL-60(TB) cells assessed as accumulation at G2/M phase at 0.294 uM after 24 hrs by propidium iodide staining based flow cytometry (reference value: 7.29%). In kind it is functional.
Experiment [15] deals with HL-60(TB). The experiment is described as follows: Induction of apoptosis in human HL-60(TB) cells assessed as early apoptotic cells at 0.294 uM after 24 hrs by Annexin V-FITC/propidium iodide staining based flow cytometry (reference value: 0.84%). In kind it is functional.
In experiment [16] the test system is MOLT-4. Description: Induction of apoptosis in human MOLT4 cells assessed as late apoptotic cells at 0.43 uM after 24 hrs by Annexin V-FITC/propidium iodide staining based flow cytometry (reference value: 0.24%). The class given is functional.
Experiment [17] concerns MOLT-4. The experiment is described as follows: Induction of apoptosis in human MOLT4 cells assessed as necrotic cells at 0.43 uM after 24 hrs by Annexin V-FITC/propidium iodide staining based flow cytometry (reference value: 0.11%). The class given is functional.
Experiment [18] deals with MOLT-4. The experiment is described as follows: Cell cycle arrest in human MOLT4 cells assessed as accumulation at S phase at 0.43 uM after 24 hrs by propidium iodide staining based flow cytometry (reference value: 20.55%). The class given is functional. Summed up:
as §1

Experiment [19] deals with MOLT-4. The experiment is described as follows: Induction of apoptosis in human MOLT4 cells assessed as early apoptotic cells at 0.43 uM after 24 hrs by Annexin V-FITC/propidium iodide staining based flow cytometry (reference value: 0.53%). In kind it is functional.
Experiment [20] concerns HL-60(TB). The experiment is described as follows: Induction of apoptosis in human HL-60(TB) cells assessed as necrotic cells at 0.294 uM after 24 hrs by Annexin V-FITC/propidium iodide staining based flow cytometry (reference value: 0.2%). In kind it is functional.

For the molecule `CCOC(=O)C1=C(C)NC(SCc2nnc(-c3ccccc3)o2)=NC1c1ccc(Cl)cc1` (stereo unspecified), the results for the IC50 in the experiment on HL-60(TB) [1] and with MOLT-4 [2] were 74.4 µM and 344 µM, respectively.

Turning to `CCOC(=O)C1=C(C)NC(=S)NC1c1cccc(O)c1` (stereo unspecified) [MONASTROL], the Activity was found to be 89.2% with MOLT-4 [3]; 13.92% in the experiment on MOLT-4 [4]; 3.19% in the experiment with HL-60(TB) [6]; 6.89% with HL-60(TB) [7]; 55.72% in the experiment on MOLT-4 [8]; 61.23% in the experiment with HL-60(TB) [9]. In addition, the Activity in the experiment on MOLT-4 [11] is on record as 8.63%; in the experiment on HL-60(TB) [12] it was 90.89%; in the experiment on HL-60(TB) [13], 21.9%; with HL-60(TB) [14], 9.98%; in the experiment with HL-60(TB) [15], 3.07%; in the experiment with MOLT-4 [16], 4.21%. Moreover, the Activity with MOLT-4 [17] is on record as 1.03%; in the experiment with MOLT-4 [18], 21.73%; in the experiment on MOLT-4 [19], 3.39%; with HL-60(TB) [20] it was 0.63%. In addition, the IC50 amounted to 0.147 µM with HL-60(TB) [1] and 0.215 µM in the experiment with MOLT-4 [2]. Moreover, the “fold change (FC)” value in the experiment with MOLT-4 [5] was 10; in the experiment with HL-60(TB) [10], 5.1.

`CCOC(=O)C1=C(C)NC(SCc2nnc(-c3ccc(Cl)cc3)o2)=NC1c1ccccc1Cl` (stereo unspecified): the results for the IC50 with HL-60(TB) [1] and in the experiment with MOLT-4 [2] were 193 µM and 255 µM, respectively.

In the case of `CCOC(=O)C1=C(C)NC(SCc2nnc(-c3ccc(C)cc3)o2)=NC1c1ccc(Cl)cc1` (stereo unspecified), the IC50 amounted to 220 µM with HL-60(TB) [1] and 538 µM in the experiment with MOLT-4 [2].

One may read the IC50 as the concentration that gives 50% inhibition. Read a low IC50 as greater potency.
